According to ChEMBL document CHEMBL4402570, “Discovery and Optimization of Novel Pyrazolopyrimidines as Potent and Orally Bioavailable Allosteric HIV-1 Integrase Inhibitors” (J Med Chem, 2020):

Legend:
[1] = test system: Human immunodeficiency virus 1; test: Antiviral activity against HIV1 NL4-3 infected in human MT2 cells measured after 3 to 4 days by luciferase reporter gene assay; format: functional, organism-based
[2] = Cytotoxicity against human MT2 cells measured after 4 days by XTT assay; format: cell-based
In short: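 MT-2 cell viability measured by XTT after 4 days of compound exposure, run in parallel with the antiviral assay; CC50 from n ≥ 2 determinations.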

[3] = Permeability of the compound in pH 7.4 buffer at 100 uM measured after 4 hrs by sandwich-PAMPA; format: ADME; conditions: read-out: permeability
In short: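 Parallel artificial membrane permeability: compound at 100 μM in donor buffer pH 7.4, permeating to acceptor through artificial membrane over 4 h; donor, acceptor and t0 solutions read by UV plate reader; triplicate.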

[4] = Stability of the compound in human liver microsomes assessed as parent compound remaining at 0.5 uM measured after 10 mins in presence of NADPH by LC-MS/MS analysis; format: ADME, Microsome; conditions: read-out: Stability
In short: (§1)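 CYP-mediated turnover: 0.5 μM compound with human or rat liver microsomes (1 mg/mL) in 100 mM sodium phosphate pH 7.4, 6.6 mM MgCl2, 37 °C; started with NADPH, DMSO 0.014%. Samples quenched at 0 and 10 min; parent remaining by LC-MS/MS; duplicate.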

[5] = Stability of the compound in rat liver microsomes assessed as parent compound remaining at 0.5 uM measured after 10 mins in presence of NADPH by LC-MS/MS analysis; format: ADME, Microsome; conditions: read-out: Stability; in short: as §1
[6] = Therapeutic index, ratio of CC50 for human MT2 cells to EC50 for HIV1 NL4-3 infected in human MT2 cells; format: toxicity, cell-based; conditions: read-out: Ratio CC50/EC50
[7] = test system: Human immunodeficiency virus 1; test: Antiviral activity against HIV1 NL4-3 infected in human MT2 cells measured after 3 to 4 days in presence of human serum albumin by luciferase reporter gene assay; format: functional, organism-based; conditions: Human immunodeficiency virus 1, NL4-3, MT2
[8] = test system: Human immunodeficiency virus 1; test: Selectivity ratio of EC50 for HIV1 NL4-3 infected in human MT2 cells in presence of human serum albumin to EC50 for HIV1 NL4-3 infected in human MT2 cells in absence of human serum albumin; format: functional
[9] = Cmax in Sprague-Dawley rat at 1 mg/kg, iv infusion for 10 mins or 5 mg/kg, po administered via gavage by LC-MS/MS analysis; format: ADME, organism-based; conditions: in vivo
In short: (§2)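 Rats given iv via implanted venous cannula as 10 min infusion, or oral gavage after overnight fast; vehicle 10% dimethylacetamide/90% PEG400 for both routes. Plasma from venous-port blood, treated with CH3CN containing internal standard, analysed by LC-MS/MS; oral plasma levels followed 24 h after 5 mg/kg. Parameters by noncompartmental analysis of concentration-time data.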

[10] = Tmax in Sprague-Dawley rat at 1 mg/kg, iv infusion for 10 mins or 5 mg/kg, po administered via gavage by LC-MS/MS analysis; format: ADME, organism-based; conditions: in vivo; in short: as §2
[11] = AUC (0 to 24 hrs) in Sprague-Dawley rat at 1 mg/kg, iv infusion for 10 mins or 5 mg/kg, po administered via gavage by LC-MS/MS analysis; format: ADME, organism-based; conditions: in vivo; in short: as §2
[12] = Half life in Sprague-Dawley rat at 1 mg/kg, iv infusion for 10 mins or 5 mg/kg, po administered via gavage by LC-MS/MS analysis; format: ADME, organism-based; conditions: in vivo; in short: as §2
[13] = Clearance in Sprague-Dawley rat at 1 mg/kg, iv infusion for 10 mins or 5 mg/kg, po administered via gavage by LC-MS/MS analysis; format: ADME, organism-based; conditions: in vivo; in short: as §2
[14] = Volume of distribution at steady state in Sprague-Dawley rat at 1 mg/kg, iv infusion for 10 mins or 5 mg/kg, po administered via gavage by LC-MS/MS analysis; format: ADME, organism-based; conditions: in vivo, read-out: Vdss; in short: as §2
[15] = Oral bioavailability in Sprague-Dawley rat at 5 mg/kg administered via gavage by LC-MS/MS analysis; format: ADME, organism-based; conditions: in vivo; in short: as §2
[16] = molecular target: Human immunodeficiency virus type 1 integrase (Human immunodeficiency virus 1, UniProt Q7ZJM1); test: Allosteric inhibition of [3H]-2-tert-butoxy-2-[2-methyl-4-(p-tolyl)-3-quinolyl]acetic acid binding to HIV1 integrase measured after 1 hr under dark condition by microbeta plate reader method
In short: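 Scintillation proximity displacement of tritiated LEDGF-site inhibitor from purified HIV-1 integrase (13 μM) premixed 1 h with PVT SPA beads (2 mg/mL); […]. Buffer 26 mM MOPS pH 7.0, 11 mM DTT, 100 mM NaCl, 20 mM MgCl2, 0.05% NP-40, 5% PEG-8000. Compounds 100 μM to 0.0512 nM, ten 5-fold dilutions. 1 h rocking, RT, dark; read after overnight; Ki derived.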

[17] = test system: Human immunodeficiency virus 1; test: Antiviral activity against HIV1 NL4-3 harboring G140S/Q148H mutant infected in human MT2 cells measured after 3 to 4 days by luciferase reporter gene assay; format: functional, organism-based; conditions: Human immunodeficiency virus 1, NL4-3, MT2
In short: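 MT-2 cells (RPMI 1640, 10% heat-inactivated FBS, 10 mM HEPES pH 7.55, 2 mM L-glutamine, penicillin/streptomycin) infected with titered NL4-3 Renilla luciferase reporter virus (luciferase replacing nef) carrying integrase G140S/Q148H, with serial compound dilutions from 10 mM DMSO stock, final DMSO 1%; luciferase read after 3–4 days; EC50 from median effect equation; n ≥ 2, some n = 1.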

[18] = Human immunodeficiency virus 1, NL4-3, MT2

Human immunodeficiency virus type 1 integrase, sequence (Q7ZJM1 whole entry): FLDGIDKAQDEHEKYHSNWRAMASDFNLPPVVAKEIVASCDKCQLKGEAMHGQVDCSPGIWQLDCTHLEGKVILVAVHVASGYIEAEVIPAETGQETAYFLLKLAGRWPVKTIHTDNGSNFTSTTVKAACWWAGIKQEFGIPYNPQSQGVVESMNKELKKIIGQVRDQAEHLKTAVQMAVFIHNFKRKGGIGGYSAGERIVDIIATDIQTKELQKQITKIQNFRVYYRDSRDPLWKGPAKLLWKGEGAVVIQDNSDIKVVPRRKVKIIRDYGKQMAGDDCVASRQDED

COc1ccccc1-c1cccc(-c2cc3nc(C)c([C@H](OC(C)(C)C)C(=O)O)c(-c4cc(F)c5c(c4C)CCCO5)n3n2)c1
EC50 [1, 18]: 0.006 µM | CC50 at 96 h [2]: 23.5 µM | Papp at 4 h, 100 µM [3]: 76.5 ×10⁻⁶ cm/s | remaining at 10 min, 0.5 µM [4]: 99% | remaining at 10 min, 0.5 µM [5]: 99% | selectivity ratio [6]: 3920 | EC50 [7]: 0.03 µM | Ratio EC50 [8]: 5 | Cmax [9]: 1110 nM | Tmax [10]: 2.3 h | AUC(0-t) [11]: 2.99 µM·h | half-life [12]: 3 h | clearance [13]: 28 mL/min/kg | Vd [14]: 1.8 L/kg | bioavailability [15]: 59%

Cc1ccc(-c2c(C(O)C(=O)O)c(C)nc3cc(-c4ccccc4)nn23)cc1 (centres undefined)
EC50 [1, 18]: > 40 µM

Cc1nc2cc(-c3ccccc3)nn2c(N2CCCCCC2)c1C(OC(C)(C)C)C(=O)O (centres undefined)
Ki [16]: 0.43 µM | EC50 [1, 18]: 2.3 µM

Cc1ccccc1-c1c(C(OC(C)(C)C)C(=O)O)c(C)nc2cc(-c3ccccc3)nn12 (centres undefined)
Ki [16]: 3.4 µM | EC50 [1, 18]: 21 µM

Cc1nc2cc(-c3ccc(OCc4ccccc4)cc3)nn2c(-c2cc(F)c3c(c2C)CCCO3)c1C(OC(C)(C)C)C(=O)O (centres undefined)
EC50 [1, 18]: 0.06 µM | Papp at 4 h, 100 µM [3]: 31.3 ×10⁻⁶ cm/s | remaining at 10 min, 0.5 µM [4]: 84% | remaining at 10 min, 0.5 µM [5]: 79%

Cc1ccc(Nc2c(C(OC(C)(C)C)C(=O)O)c(C)nc3cc(-c4ccccc4)nn23)cc1 (centres undefined)
Ki [16]: > 40 µM | EC50 [1, 18]: > 40 µM

Cc1nc2cc(-c3cccc(-c4ccccc4F)c3)nn2c(-c2cc(F)c3c(c2C)CCCO3)c1[C@H](OC(C)(C)C)C(=O)O
EC50 [1, 18]: 0.003 µM | CC50 at 96 h [2]: 19.1 µM | Papp at 4 h, 100 µM [3]: 60.8 ×10⁻⁶ cm/s | remaining at 10 min, 0.5 µM [4]: 100% | remaining at 10 min, 0.5 µM [5]: 89% | selectivity ratio [6]: 6360 | EC50 [7]: 0.019 µM | Ratio EC50 [8]: 6 | Cmax [9]: 803 nM | Tmax [10]: 2.7 h | AUC(0-t) [11]: 4.73 µM·h | half-life [12]: 2 h | clearance [13]: 13 mL/min/kg | Vd [14]: 0.7 L/kg | bioavailability [15]: 44%

CC(C)(C)OC(C(=O)O)c1ccccc1-c1ccccc1 (centres undefined)
Ki [16]: 67 µM | EC50 [1, 18]: 16 µM | CC50 at 96 h [2]: 127 µM

COc1ccc(-c2c(C(OC(C)(C)C)C(=O)O)c(C)nc3cc(-c4ccccc4)nn23)cc1 (centres undefined)
Ki [16]: 0.31 µM | EC50 [1, 18]: 1.7 µM

COc1cccc(-c2c(C(OC(C)(C)C)C(=O)O)c(C)nc3cc(-c4ccccc4)nn23)c1 (centres undefined)
Ki [16]: 15.3 µM | EC50 [1, 18]: > 40 µM

Cc1nc2cc(-c3ccccc3)nn2c(C)c1C(OC(C)(C)C)C(=O)O (centres undefined)
Ki [16]: > 40 µM | EC50 [1, 18]: > 40 µM

Cc1ccc(-c2c(C(OC(C)(C)C)C(N)=O)c(C)nc3cc(-c4ccccc4)nn23)cc1 (centres undefined)
EC50 [1, 18]: 18 µM

Cc1nc2cc(-c3cccc(-c4ccccc4)c3)nn2c(-c2cc(F)c3c(c2C)CCCO3)c1C(OC(C)(C)C)C(=O)O (racemic)
EC50 [1, 18]: 0.015 µM | Papp at 4 h, 100 µM [3]: 65.2 ×10⁻⁶ cm/s | remaining at 10 min, 0.5 µM [4]: 86% | remaining at 10 min, 0.5 µM [5]: 100% | EC50 [17]: 0.01 µM

Cc1nc2cc(-c3ccccc3)nn2c(-c2cc(F)c3c(c2C)CCCO3)c1C(OC(C)(C)C)C(=O)O (racemic)
Ki [16]: 0.17 µM | EC50 [1]: 0.21 µM | Papp at 4 h, 100 µM [3]: 21.8 ×10⁻⁶ cm/s | remaining at 10 min, 0.5 µM [4]: 93% | remaining at 10 min, 0.5 µM [5]: 97% | EC50 [17]: 0.119 µM

Cc1nc2cc(-c3ccccc3)nn2c(-c2cc(F)c3c(c2C)CCCO3)c1C(OC(C)(C)C)C(=O)O (stereo in doubt; 15)
Ki [16]: 3.4 µM | EC50 [1]: > 40 µM

Cc1nc2ccccc2c(-c2ccc3c4c(ccnc24)CCO3)c1[C@H](OC(C)(C)C)C(=O)O [BI-224436]
EC50 [1, 18]: 0.05 µM | CC50 at 96 h [2]: 3340 µM | selectivity ratio [6]: 66800

Cc1nnc(C(=O)NC(C)(C)c2nc(C(=O)NCc3ccc(F)cc3)c(O)c(=O)n2C)o1 [RALTEGRAVIR]
EC50 [1, 18]: 0.002 µM | EC50 [17]: 2.42 µM
